The source of these data is publication PMC7424198 (iScience, 2020).

A short description of this data set: Thermal unfolding monitored by CD spectroscopy. Format: physicochemical. Particulars: 20 μM protein, 10 mM phosphate buffer pH 7.4, 2 °C intervals, 20 to 90 °C. The method, boiled down:
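TM read as the transition point from the first derivative of the CD thermal unfolding curve. Reversibility was checked by comparing spectra recorded before and after heating. The 202 nm signal was followed during denaturation to look for an isodichroic point, which would indicate a two-state helix–unfolded transition. Spectra were recorded on 20 μM protein in 10 mM phosphate buffer.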

With aureocin A53, the “transition midpoint (TM) of thermal unfolding” value was approximately 54 °C.
